Data reported in article PMC4299864 (Chirality, 2013).

Tests used:
Type in all cases: cell-based
[1] = target: T1, human FPR1 (Homo sapiens, UniProt P21462); assay: Ca2+ mobilization in HL-60 cells transfected with FPR1; details: HL-60-FPR1 cells; for Ca2+ Mobilization Efficacy, FPR1: percent of the response induced by 5 nM fMLF; for EC50: read-out: Ca2+ Mobilization EC50, FPR1, mean of three independent experiments, N.A. = no activity, limits efficacy > 20 % and EC50 < 50 μM
T1 sequence (P21462 1-350): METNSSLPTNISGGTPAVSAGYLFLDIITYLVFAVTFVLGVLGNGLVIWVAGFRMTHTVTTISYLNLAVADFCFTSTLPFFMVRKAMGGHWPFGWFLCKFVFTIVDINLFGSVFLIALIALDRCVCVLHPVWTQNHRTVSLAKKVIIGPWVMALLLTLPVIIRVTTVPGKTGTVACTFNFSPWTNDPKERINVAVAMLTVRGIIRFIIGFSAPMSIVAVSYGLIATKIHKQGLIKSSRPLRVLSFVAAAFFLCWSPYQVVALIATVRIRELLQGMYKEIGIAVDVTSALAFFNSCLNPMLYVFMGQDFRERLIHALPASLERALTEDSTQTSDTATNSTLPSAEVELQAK
How it was run: (§1)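 Stably transfected HL-60 cells were grown in RPMI 1640 with 10% heat-inactivated FCS, 10 mM HEPES and G418 (1 mg/mL). Cells were loaded with Fluo-4 AM (1.25 μg/mL final) for 30 min at 37 °C in the dark, then resuspended in HBSS with Ca²⁺/Mg²⁺ at 2 × 10⁵ cells/well. Fluorescence (ex 485/em 538 nm) was read every 5 s for 240 s at room temperature after compound addition. Peak change over baseline was set against 5 nM fMLF (FPR1) or 5 nM WKYMVm (FPR2, FPR3) as 100%. Curves had 5–6 points, from three independent experiments.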

[2] = target: T2, human FPR2 (Homo sapiens, UniProt P25090); assay: Ca2+ mobilization in HL-60 cells transfected with FPR2; details: HL-60-FPR2 cells; for Ca2+ Mobilization Efficacy, FPR2: percent of the response induced by 5 nM WKYMVm; for EC50: read-out: Ca2+ Mobilization EC50, FPR2, mean of three independent experiments, N.A. = no activity, limits efficacy > 20 % and EC50 < 50 μM
T2 sequence (P25090 1-351): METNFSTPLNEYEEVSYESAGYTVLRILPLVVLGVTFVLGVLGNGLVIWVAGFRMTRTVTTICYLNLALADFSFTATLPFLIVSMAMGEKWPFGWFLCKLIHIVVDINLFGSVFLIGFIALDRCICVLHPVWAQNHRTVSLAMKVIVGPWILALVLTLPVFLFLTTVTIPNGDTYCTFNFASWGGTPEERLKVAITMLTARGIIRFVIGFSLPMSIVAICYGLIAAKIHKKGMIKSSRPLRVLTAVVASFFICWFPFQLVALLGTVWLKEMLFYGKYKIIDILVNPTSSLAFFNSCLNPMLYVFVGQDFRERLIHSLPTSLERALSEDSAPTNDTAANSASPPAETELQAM
How it was run: as §1

[3] = target: T3, human FPR3 (Homo sapiens, UniProt P25089); assay: Ca2+ mobilization in HL-60 cells transfected with FPR3; details: HL-60-FPR3 cells; for Ca2+ Mobilization Efficacy, FPR3: percent of the response induced by 5 nM WKYMVm; for EC50: read-out: Ca2+ Mobilization EC50, FPR3, mean of three independent experiments, N.A. = no activity, limits efficacy > 20 % and EC50 < 50 μM
T3 sequence (P25089 1-353): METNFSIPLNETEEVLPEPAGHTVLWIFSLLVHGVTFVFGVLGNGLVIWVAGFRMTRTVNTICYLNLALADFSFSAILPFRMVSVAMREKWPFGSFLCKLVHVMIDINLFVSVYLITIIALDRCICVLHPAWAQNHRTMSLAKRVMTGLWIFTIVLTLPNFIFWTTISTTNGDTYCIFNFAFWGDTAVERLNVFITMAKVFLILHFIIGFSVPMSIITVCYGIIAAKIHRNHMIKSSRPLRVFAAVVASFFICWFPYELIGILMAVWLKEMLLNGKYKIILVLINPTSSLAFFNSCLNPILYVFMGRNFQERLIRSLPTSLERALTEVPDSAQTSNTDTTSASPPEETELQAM
How it was run: as §1

## CC1CC(c2ccccc2)=NN(CC(=O)Nc2ccc(Br)cc2)C1=O (racemic) [(±)-4a, (±)-N-(4-Bromophenyl)-2-[5-methyl-6-oxo-3-phenyl-5,6-dihydropyridazin-1(4H)-yl]acetamide]
[1]
  Ca2+ Mobilization Efficacy, FPR1: 55%
  EC50: 23.5 µM
[2]
  Ca2+ Mobilization Efficacy, FPR2: 65%
  EC50: 7 µM

## C[C@H]1CC(c2ccccc2)=NN(CC(=O)Nc2ccc(Br)cc2)C1=O [S-(-)-4a, S-(-)-N-(4-Bromophenyl)-2-[5-methyl-6-oxo-3-phenyl-5,6-dihydropyridazin-1(4H)-yl] acetamide]
[1]
  Ca2+ Mobilization Efficacy, FPR1: 75%
  EC50: 19.5 µM
[3]
  Ca2+ Mobilization Efficacy, FPR3: 40%
  EC50: 8.3 µM
[2]
  Ca2+ Mobilization Efficacy, FPR2: 95%
  EC50: 10.7 µM

## Cc1cc(-c2ccccc2)nn(CC(=O)Nc2ccc(Br)cc2)c1=O [8a, N-(4-Bromophenyl)-2-[5-methyl-6-oxo-3-phenylpyridazin-1(6H)-yl]acetamide]
[1]
  Ca2+ Mobilization Efficacy, FPR1: 50%
[2]
  Ca2+ Mobilization Efficacy, FPR2: 45%

## C[C@@H]1CC(c2ccccc2)=NN(CC(=O)Nc2ccc(Br)cc2)C1=O [R-(+)-4a, R-(+)-N-(4-Bromophenyl)-2-[5-methyl-6-oxo-3-phenyl-5,6-dihydropyridazin-1(4H)-yl] acetamide]
[1]
  Ca2+ Mobilization Efficacy, FPR1: 80%
  EC50: 24.4 µM
[3]
  Ca2+ Mobilization Efficacy, FPR3: 40%
  EC50: 7.1 µM
[2]
  Ca2+ Mobilization Efficacy, FPR2: 85%
  EC50: 10 µM
